Values after ≈ are worked out from the molar mass of the structure shown.
How the values were obtained:
HeLa = assay: Cytotoxicity against human HeLa cells after 48 hrs by MTT assay; format: functional, cell-based
MCF7 = assay: Cytotoxicity against human MCF7 cells after 48 hrs by MTT assay; format: functional, cell-based; conditions: MCF7, 48 h
Micrococcus luteus = assay: Antimicrobial activity against Micrococcus luteus ATCC 9343 after 20 hrs by microplate reader assay; format: functional; conditions: ATCC 9343, 20 h
In short: (§1)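 Grown in Mueller Hinton broth on a reciprocal shaker for 20 h at 30 °C, then pelleted and resuspended in saline at 1 × 10^5 cells/mL. The suspension was mixed into fresh broth in 96-well plates with test sample in DMSO. Plates were incubated for 20 h at 30 °C, and growth was read as absorbance at 650 nm.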

Bacillus subtilis = assay: Antimicrobial activity against Bacillus subtilis PCI219 after 20 hrs by microplate reader assay; format: functional; conditions: PCI219, 20 h; in short: as §1
Bacillus cereus = assay: Antimicrobial activity against Bacillus cereus NBRC 15305 after 20 hrs by microplate reader assay; format: functional; conditions: NBRC 15305, 20 h; in short: as §1
Enterococcus faecalis = assay: Antimicrobial activity against Enterococcus faecalis NBRC 100480 after 20 hrs by microplate reader assay; format: functional; conditions: NBRC 100480, 20 h; in short: as §1
Escherichia coli = assay: Antimicrobial activity against Escherichia coli NIH-JC2 after 20 hrs by microplate reader assay; format: functional; conditions: NIH-JC2, 20 h
In short: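 The E. coli preculture was grown in Mueller Hinton broth, shaken for 20 h at 30 °C, centrifuged and suspended in saline at 1 × 10^5 cells/mL. The suspension was combined in broth with sample dissolved in DMSO. Incubation was 20 h at 37 °C, with absorbance at 650 nm read on a microplate reader.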

Staphylococcus aureus = assay: Antimicrobial activity against Staphylococcus aureus IFO 12732 after 20 hrs by microplate reader assay; format: functional; conditions: IFO 12732, 20 h; in short: as §1
Candida albicans = assay: Antimicrobial activity against Candida albicans IFO 1594 after 20 hrs by microplate reader assay; format: functional; conditions: IFO 1594, 20 h
In short: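 Yeast Nitrogen Base supplemented with 2% glucose was the medium. Cells were shaken for 20 h at 30 °C, pelleted and resuspended in saline at 1 × 10^5 cells/mL. They were mixed in medium with DMSO sample solution in 96-well plates and incubated for 20 h at 30 °C. Growth was measured as absorbance at 650 nm.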

Row | SMILES | IC50 (HeLa) | IC50 (MCF7) | MIC (Micrococcus luteus) | MIC (Bacillus subtilis) | MIC (Bacillus cereus) | MIC (Enterococcus faecalis) | MIC (Escherichia coli) | MIC (Staphylococcus aureus) | MIC (Candida albicans)
1 | C[C@H]1CC[C@@H]2[C@H](C=C[C@H]3[C@H](C)/C=C/C[C@]4(C)C=C(CO)[C@H](C[C@@H](C)O)C[C@]45OC(=O)C(=C5O)C(=O)[C@@]23C)C1 [MAKLAMICIN] | 17 µM | 34 µM | 0.2 µg/mL (≈ 0.381 µM) | 1.7 µg/mL (≈ 3.24 µM) | 6.5 µg/mL (≈ 12.4 µM) | 13 µg/mL (≈ 24.8 µM) | > 50 µg/mL | 13 µg/mL (≈ 24.8 µM) | 50 µg/mL (≈ 95.3 µM)
2 | CN(C)[C@@H]1C(O)=C(C(N)=O)C(=O)[C@@]2(O)C(O)=C3C(=O)c4c(O)cccc4[C@@](C)(O)[C@H]3C[C@@H]12.Cl [TETRACYCLINE HYDROCHLORIDE] | – | – | 0.1 µg/mL | 0.05 µg/mL | 1.5 µg/mL | 0.2 µg/mL | 0.8 µg/mL | 0.05 µg/mL | –

Source: ChEMBL document CHEMBL1773031, “Maklamicin, an antibacterial polyketide from an endophytic Micromonospora sp” (J Nat Prod, 2011)
